Experimental data: ChEMBL document CHEMBL1128440 (J Med Chem, 1995)

Key:
Rattus norvegicus [1] = species on record: Rattus norvegicus; test: Tissue biodistribution into estrogen-primed immature female rat lung at 3 hr time interval; assay type: ADME, organism-based; details: in vivo
Procedure, shortened: (§1)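 Immature female Sprague-Dawley rats (25 days old, ≈50 g, five per time point) primed with estradiol, 5 μg sc daily for 2 days in 50% ethanol/sunflower seed oil, used 24 h after the last injection. The 18F-labeled ligand was given iv by tail vein in 10% ethanol/saline. Decapitated at 1 or 3 h; blood and organs weighed and gamma-counted. Reported as %ID/g ± SD, n = 5.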

Rattus norvegicus [2] = species on record: Rattus norvegicus; test: Tissue biodistribution into estrogen-primed immature female rat liver at 1 hr low time interval; assay type: ADME, organism-based; details: in vivo; procedure, shortened: as §1
Rattus norvegicus [3] = species on record: Rattus norvegicus; test: Tissue biodistribution into estrogen-primed immature female rat fat at 3 hr time interval; assay type: ADME, organism-based, Adipose tissue; details: in vivo; procedure, shortened: as §1
Rattus norvegicus [4] = species on record: Rattus norvegicus; test: Tissue biodistribution into estrogen-primed immature female rat blood at 3 hr time interval; assay type: ADME, organism-based; details: in vivo; procedure, shortened: as §1
Rattus norvegicus [5] = species on record: Rattus norvegicus; test: Tissue biodistribution into estrogen-primed immature female rat uterus at 1 hr time interval; assay type: ADME, organism-based; details: in vivo; procedure, shortened: as §1
Rattus norvegicus [6] = species on record: Rattus norvegicus; test: Tissue biodistribution into estrogen-primed immature female rat uterus/muscle at 1 hr low time interval; assay type: ADME, organism-based; details: in vivo; procedure, shortened: as §1
Rattus norvegicus [7] = species on record: Rattus norvegicus; test: Tissue biodistribution into estrogen-primed immature female rat uterus/blood at 3 hr time interval; assay type: ADME, organism-based; details: in vivo; procedure, shortened: as §1
Rattus norvegicus [8] = species on record: Rattus norvegicus; test: Tissue biodistribution into estrogen-primed immature female rat fat at 1 hr time interval; assay type: ADME, organism-based, Adipose tissue; details: in vivo; procedure, shortened: as §1
Rattus norvegicus [9] = species on record: Rattus norvegicus; test: Tissue biodistribution into estrogen-primed immature female rat brain at 1 hr time interval; assay type: ADME, organism-based; details: in vivo; procedure, shortened: as §1
Rattus norvegicus [10] = species on record: Rattus norvegicus; test: Tissue biodistribution into estrogen-primed immature female rat bone at 1 hr blocked time interval; assay type: ADME, organism-based, Bone element; details: in vivo; procedure, shortened: as §1
Rattus norvegicus [11] = species on record: Rattus norvegicus; test: Tissue biodistribution into estrogen-primed immature female rat kidney at 3 hr time interval; assay type: ADME, organism-based; details: in vivo; procedure, shortened: as §1
[12] = molecular target: T1, Progesterone receptor (Homo sapiens) (UniProt P06401); test: Binding selectivity index as the ratio of RBA value to that of NSB value.
T1 sequence (whole entry): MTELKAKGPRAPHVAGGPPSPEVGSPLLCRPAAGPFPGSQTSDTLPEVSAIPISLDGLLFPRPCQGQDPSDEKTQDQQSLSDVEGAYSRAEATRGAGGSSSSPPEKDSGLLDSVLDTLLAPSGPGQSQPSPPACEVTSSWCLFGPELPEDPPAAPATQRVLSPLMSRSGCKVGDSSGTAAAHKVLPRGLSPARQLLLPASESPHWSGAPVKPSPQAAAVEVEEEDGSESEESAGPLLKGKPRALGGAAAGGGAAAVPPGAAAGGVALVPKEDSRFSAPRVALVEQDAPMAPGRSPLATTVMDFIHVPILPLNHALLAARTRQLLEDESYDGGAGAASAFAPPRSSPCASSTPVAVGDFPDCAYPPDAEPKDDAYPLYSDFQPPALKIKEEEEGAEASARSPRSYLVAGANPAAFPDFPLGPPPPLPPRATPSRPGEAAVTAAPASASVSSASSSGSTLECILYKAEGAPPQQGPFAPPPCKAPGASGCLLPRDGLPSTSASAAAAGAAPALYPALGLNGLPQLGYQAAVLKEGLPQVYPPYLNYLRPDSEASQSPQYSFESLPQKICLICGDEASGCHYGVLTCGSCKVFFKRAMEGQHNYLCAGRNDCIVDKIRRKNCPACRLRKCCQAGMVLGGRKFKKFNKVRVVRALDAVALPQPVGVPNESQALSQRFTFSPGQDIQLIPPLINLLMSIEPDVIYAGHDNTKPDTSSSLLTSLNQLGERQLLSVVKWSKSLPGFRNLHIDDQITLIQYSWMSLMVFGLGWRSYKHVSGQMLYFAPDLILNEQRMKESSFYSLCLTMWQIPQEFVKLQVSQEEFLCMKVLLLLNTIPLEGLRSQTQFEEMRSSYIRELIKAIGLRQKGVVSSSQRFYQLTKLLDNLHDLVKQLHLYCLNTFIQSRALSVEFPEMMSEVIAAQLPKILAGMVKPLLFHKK
Procedure, shortened: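 BSI calculated as the ratio of RBA to NSB.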

Rattus norvegicus [13] = species on record: Rattus norvegicus; test: Tissue biodistribution into estrogen-primed immature female rat ovaries at 1 hr time interval; assay type: ADME, organism-based, Female gonad; details: in vivo; procedure, shortened: as §1
[14] = molecular target: T1, Progesterone receptor (Homo sapiens); test: Nonspecific binding affinity against progesterone receptor was estimated relative to compound R5020
Rattus norvegicus [15] = species on record: Rattus norvegicus; test: Tissue biodistribution into estrogen-primed immature female rat uterus/muscle at 1 hr time interval; assay type: ADME, organism-based; details: in vivo
Rattus norvegicus [16] = species on record: Rattus norvegicus; test: Tissue biodistribution into estrogen-primed immature female rat uterus/muscle at 3 hr time interval; assay type: ADME, organism-based; details: in vivo
Rattus norvegicus [17] = species on record: Rattus norvegicus; test: Tissue biodistribution into estrogen-primed immature female rat bone at 1 hr time interval; assay type: ADME, organism-based, Bone element; details: in vivo; procedure, shortened: as §1
Rattus norvegicus [18] = species on record: Rattus norvegicus; test: Tissue biodistribution into estrogen-primed immature female rat uterus at 1 hr blocked time interval; assay type: ADME, organism-based; details: in vivo; procedure, shortened: as §1
Rattus norvegicus [19] = species on record: Rattus norvegicus; test: Tissue biodistribution into estrogen-primed immature female rat lung at 1 hr blocked time interval; assay type: ADME, organism-based; details: in vivo; procedure, shortened: as §1
Rattus norvegicus [20] = species on record: Rattus norvegicus; test: Tissue biodistribution into estrogen-primed immature female rat liver at 3 hr time interval; assay type: ADME, organism-based; details: in vivo; procedure, shortened: as §1
Rattus norvegicus [21] = species on record: Rattus norvegicus; test: Tissue biodistribution into estrogen-primed immature female rat bone at 1 hr low time interval; assay type: ADME, organism-based, Bone element; details: in vivo; procedure, shortened: as §1
Rattus norvegicus [22] = species on record: Rattus norvegicus; test: Tissue biodistribution into estrogen-primed immature female rat liver at 1 hr blocked time interval; assay type: ADME, organism-based; details: in vivo; procedure, shortened: as §1
Rattus norvegicus [23] = species on record: Rattus norvegicus; test: Tissue biodistribution into estrogen-primed immature female rat uterus at 1 hr low time interval; assay type: ADME, organism-based; details: in vivo; procedure, shortened: as §1
Rattus norvegicus [24] = species on record: Rattus norvegicus; test: Tissue biodistribution into estrogen-primed immature female rat uterus at 3 hr time interval; assay type: ADME, organism-based; details: in vivo; procedure, shortened: as §1
Rattus norvegicus [25] = species on record: Rattus norvegicus; test: Tissue biodistribution into estrogen-primed immature female rat blood at 1 hr blocked time interval; assay type: ADME, organism-based; details: in vivo; procedure, shortened: as §1
Rattus norvegicus [26] = species on record: Rattus norvegicus; test: Tissue biodistribution into estrogen-primed immature female rat uterus/muscle at 1 hr blocked time interval; assay type: ADME, organism-based; details: in vivo; procedure, shortened: as §1

- Injected dose/g (Rattus norvegicus [1]): 0.27%
- Injected dose/g (Rattus norvegicus [2]): 0.68%
- Injected dose/g (Rattus norvegicus [3]): 4.16%
- Injected dose/g (Rattus norvegicus [4]): 0.14%
- Injected dose/g (Rattus norvegicus [5]): 6.51%
- Injected dose/g (Rattus norvegicus [6]): 12.09%
- uterus/blood ratio (Rattus norvegicus [7]): 71.1
- Injected dose/g (Rattus norvegicus [8]): 2.86%
- Injected dose/g (Rattus norvegicus [9]): 0.58%
- Injected dose/g (Rattus norvegicus [10]): 1.29%
- Injected dose/g (Rattus norvegicus [11]): 0.76%
- BSI [12]: 159
- Injected dose/g (Rattus norvegicus [13]): 3.04%
- NSB [14]: 1.09
- Uterus to muscle uptake ratio (Rattus norvegicus [15]): 12.07%
- ratio (Rattus norvegicus [16]): 53.1
- Injected dose/g (Rattus norvegicus [17]): 1.15%
- Injected dose/g (Rattus norvegicus [18]): 1.43%
- Injected dose/g (Rattus norvegicus [19]): 1.16%
- Injected dose/g (Rattus norvegicus [20]): 1.61%
- Injected dose/g (Rattus norvegicus [21]): 0.84%
- Injected dose/g (Rattus norvegicus [22]): 1.52%
- Injected dose/g (Rattus norvegicus [23]): 3.46%
- Injected dose/g (Rattus norvegicus [24]): 8.65%
- Injected dose/g (Rattus norvegicus [25]): 0.6%
- uterus/muscle ratio (Rattus norvegicus [26]): 2.68
Structure (SMILES): CC1(c2ccco2)O[C@@H]2CC3C4CCC5=CC(=O)CC[C@@H]5C4CC[C@]3(C)[C@]2(C(=O)CF)O1 (stereo partly specified)
